For one data set, the target named is T1, Monoglyceride lipase (Mus musculus, UniProt O35678).
T1 sequence (O35678 whole entry): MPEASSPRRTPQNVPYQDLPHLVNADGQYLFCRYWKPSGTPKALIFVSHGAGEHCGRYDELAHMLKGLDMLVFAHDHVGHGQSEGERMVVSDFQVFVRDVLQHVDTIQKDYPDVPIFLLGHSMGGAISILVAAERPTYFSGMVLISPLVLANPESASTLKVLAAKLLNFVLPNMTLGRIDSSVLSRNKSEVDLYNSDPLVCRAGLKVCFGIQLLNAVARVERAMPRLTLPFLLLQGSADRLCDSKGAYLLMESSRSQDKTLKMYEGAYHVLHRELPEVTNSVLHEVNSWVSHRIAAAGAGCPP
Kind of data set: Inhibition of MAGL in mouse brain membrane. Type of data set: cell membranes. In a few lines: (§1)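 Mouse brain membrane fraction (Dounce homogenized in PBS pH 7.5, 1,400 × g debris spin, 64,000 × g 45 min pellet, resuspended) at 1 mg/ml in PBS. Inhibitor preincubated 30 min at 37°C, then FP-rhodamine 1 μM final for 30 min at 25°C. SDS-PAGE with in-gel fluorescence scanning. IC50 from fitted integrated band intensities, mean of at least triplicates.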

The target of data set [1] is T2, Patatin-like phospholipase domain-containing protein 6 (Mus musculus) (UniProt Q3TRM4).
T2 sequence (whole entry): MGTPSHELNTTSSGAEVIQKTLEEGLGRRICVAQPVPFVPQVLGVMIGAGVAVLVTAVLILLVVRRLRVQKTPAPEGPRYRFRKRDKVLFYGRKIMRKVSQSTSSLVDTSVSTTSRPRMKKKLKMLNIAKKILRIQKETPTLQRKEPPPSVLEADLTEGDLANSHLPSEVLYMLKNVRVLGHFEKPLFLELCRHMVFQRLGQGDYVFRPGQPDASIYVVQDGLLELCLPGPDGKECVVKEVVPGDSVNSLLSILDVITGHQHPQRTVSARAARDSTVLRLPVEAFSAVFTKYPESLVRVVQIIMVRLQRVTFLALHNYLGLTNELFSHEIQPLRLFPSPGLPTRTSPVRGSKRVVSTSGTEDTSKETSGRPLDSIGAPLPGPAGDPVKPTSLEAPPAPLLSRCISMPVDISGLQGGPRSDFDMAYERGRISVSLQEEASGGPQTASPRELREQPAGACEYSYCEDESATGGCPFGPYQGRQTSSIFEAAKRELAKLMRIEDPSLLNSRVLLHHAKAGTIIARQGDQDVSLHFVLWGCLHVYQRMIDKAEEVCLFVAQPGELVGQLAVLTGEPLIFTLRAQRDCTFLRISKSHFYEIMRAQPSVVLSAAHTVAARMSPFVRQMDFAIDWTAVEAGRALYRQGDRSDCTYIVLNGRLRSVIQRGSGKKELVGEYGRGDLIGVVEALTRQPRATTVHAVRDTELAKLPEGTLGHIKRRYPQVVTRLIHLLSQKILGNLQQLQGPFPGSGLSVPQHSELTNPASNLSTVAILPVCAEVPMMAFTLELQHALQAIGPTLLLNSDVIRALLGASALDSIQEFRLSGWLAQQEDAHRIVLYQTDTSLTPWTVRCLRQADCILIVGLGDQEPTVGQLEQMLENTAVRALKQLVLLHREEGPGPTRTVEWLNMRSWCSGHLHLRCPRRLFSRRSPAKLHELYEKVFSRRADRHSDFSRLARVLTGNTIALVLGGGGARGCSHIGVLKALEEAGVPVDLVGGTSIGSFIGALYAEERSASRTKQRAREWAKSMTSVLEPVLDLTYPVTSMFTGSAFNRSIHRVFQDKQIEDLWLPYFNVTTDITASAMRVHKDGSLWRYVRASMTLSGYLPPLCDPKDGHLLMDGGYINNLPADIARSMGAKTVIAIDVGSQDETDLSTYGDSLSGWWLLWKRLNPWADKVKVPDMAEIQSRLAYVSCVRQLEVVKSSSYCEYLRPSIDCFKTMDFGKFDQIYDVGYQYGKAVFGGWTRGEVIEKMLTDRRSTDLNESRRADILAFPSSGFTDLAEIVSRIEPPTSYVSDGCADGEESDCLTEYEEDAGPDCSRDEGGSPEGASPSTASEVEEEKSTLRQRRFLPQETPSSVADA
Briefly: Inhibition of NTE in mouse brain membrane at 100 uM. Type of data set: cell membranes. In outline: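 Competitive ABPP on mouse brain membrane proteome at 1 mg/ml in PBS. Inhibitor at 100 μM for 30 min at 37°C, then FP-rhodamine 1 μM final for 30 min at 25°C. SDS-PAGE and in-gel fluorescence scanning. Percent loss of NTE band labeling.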

The target of data set [2] is T3, Fatty-acid amide hydrolase 1 (Mus musculus, UniProt O08914).
T3 sequence (O08914 whole entry): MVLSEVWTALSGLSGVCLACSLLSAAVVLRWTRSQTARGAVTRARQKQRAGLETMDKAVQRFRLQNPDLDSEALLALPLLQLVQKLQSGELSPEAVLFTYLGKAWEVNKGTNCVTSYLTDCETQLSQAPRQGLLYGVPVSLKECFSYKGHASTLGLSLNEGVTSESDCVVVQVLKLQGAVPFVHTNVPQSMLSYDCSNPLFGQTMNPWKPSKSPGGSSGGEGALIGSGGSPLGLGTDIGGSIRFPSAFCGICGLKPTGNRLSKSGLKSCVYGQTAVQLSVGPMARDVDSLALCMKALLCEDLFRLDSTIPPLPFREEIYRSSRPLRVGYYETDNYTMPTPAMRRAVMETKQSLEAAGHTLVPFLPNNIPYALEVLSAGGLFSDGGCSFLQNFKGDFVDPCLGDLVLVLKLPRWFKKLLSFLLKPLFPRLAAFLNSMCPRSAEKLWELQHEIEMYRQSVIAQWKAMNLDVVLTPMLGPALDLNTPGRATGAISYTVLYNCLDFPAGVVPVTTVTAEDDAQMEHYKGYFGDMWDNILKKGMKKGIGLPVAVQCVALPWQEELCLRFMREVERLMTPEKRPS
Kind of data set: Inhibition of FAAH in mouse brain membrane. Type of data set: cell membranes. In a few lines:
as §1

The target of data set [3] is T4, Patatin-like phospholipase domain-containing protein 6 (Mus musculus, UniProt Q3TRM4).
T4 sequence (Q3TRM4 whole entry): T2 sequence (whole entry)
Briefly: Inhibition of NTE in mouse brain membrane. It is filed as cell membranes. In outline:
as §1

Data set [4] has as its target T5, Monoacylglycerol lipase ABHD6 (Mus musculus, UniProt Q8R2Y0).
T5 sequence (Q8R2Y0 whole entry): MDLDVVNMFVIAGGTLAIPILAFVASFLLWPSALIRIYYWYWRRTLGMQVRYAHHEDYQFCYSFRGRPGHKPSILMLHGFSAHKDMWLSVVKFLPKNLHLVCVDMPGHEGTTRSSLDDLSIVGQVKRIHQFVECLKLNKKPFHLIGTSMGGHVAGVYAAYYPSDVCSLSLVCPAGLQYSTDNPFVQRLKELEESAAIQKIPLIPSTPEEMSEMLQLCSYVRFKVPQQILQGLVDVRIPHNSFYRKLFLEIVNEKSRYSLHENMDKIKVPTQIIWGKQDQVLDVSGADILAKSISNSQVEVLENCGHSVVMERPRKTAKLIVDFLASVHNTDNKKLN
Briefly: Inhibition of ABHD6 in mouse brain membrane. It is filed as cell membranes. In outline:
as §1

Data set [5] relates to Mus musculus. Kind of data set: In vivo inhibition of FAAH in mouse at 20 mg/kg, ip. Type of data set: functional, organism-based. Details: dose 20 mg/kg.
Data set [6] has as its system Mus musculus. Kind of data set: In vivo inhibition of FAAH in mouse at 100 mg/kg, po. Further details: dose 100 mg/kg. Type of data set: functional, organism-based.
Data set [7] concerns Mus musculus. Kind of data set: In vivo inhibition of MAGL in mouse at 20 mg/kg, ip. It is filed as functional, organism-based. Further details: dose 20 mg/kg.
The subject of data set [8] is Mus musculus. Kind of data set: Toxicity in mouse assessed as death at 20 mg/kg, ip for 6 days. It is filed as organism-based. Details: dose 20 mg/kg, route intraperitoneal. The settings on record: in vivo, 144 h.
The subject of data set [9] is Mus musculus. Kind of data set: In vivo inhibition of MAGL in mouse at 100 mg/kg, po. Further details: dose 100 mg/kg. Type of data set: functional, organism-based.
The species named for data set [10] is Mus musculus. Briefly: Selectivity ratio of IC50 for mouse FAAH to IC50 for mouse MAGL. In outline: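 Competitive ABPP on mouse brain membrane proteome (Dounce-homogenized in PBS pH 7.5, 64,000 × g pellet, resuspended), diluted to 1 mg/ml in PBS. Inhibitor preincubated 30 min at 37°C, then FP-rhodamine 1 μM final for 30 min at 25°C. SDS-PAGE and in-gel fluorescence scanning. IC50s for FAAH and MAGL come from integrated band intensities, means of ≥3 runs; the ratio is taken from these.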

Calls of active or inactive are those of the source. The rule behind the calls is not given here.

Regarding `O=C(Oc1ccc([N+](=O)[O-])cc1)N1CCN(Cc2cccc(Oc3cccc(C(F)(F)F)c3)c2)CC1`, the half-inhibitory concentration (IC50) amounted to 300 nM on Monoglyceride lipase, 5 nM in data set [2], 14400 nM in data set [3] and 320 nM in [4]. The same compound came in with an inhibition in data set [1] of 57%.

Consider `Cc1ccc(Oc2cccc(CN3CCN(C(=O)Oc4ccc([N+](=O)[O-])cc4)CC3)c2)cc1`, for which the IC50 against Monoglyceride lipase stood at 500 nM; in [2], 40 nM; in data set [3], 3000 nM; in data set [4] it was 1130 nM. This compound gave an inhibition in [1] of 70%.

Take `O=C(Oc1ccc([N+](=O)[O-])cc1)N1CCN(Cc2cccc(Oc3cc(Cl)cc(Cl)c3)c2)CC1`: the IC50 (at Monoglyceride lipase; in data set [2]; in data set [3]; in data set [4]) was > 100000 nM throughout. The same compound displayed an inhibition in [1] of 0%.

As for `O=C(Oc1ccc([N+](=O)[O-])cc1)N1CCN(Cc2cccc(Oc3ccccc3)c2)CC1`, the result in the data set on Mus musculus [5], in the data set on Mus musculus [6], in the data set with Mus musculus [7] and in the data set with Mus musculus [9] was inactive. For the same compound, the inhibition in data set [1] was determined as 50%. Also, the Activity result in the data set with Mus musculus [8] was “Non-toxic”. Besides, the IC50 in [2] was 13 nM; in [3] it was > 50000 nM; in [4], 50 nM.

Turning to `COc1ccc(Oc2cccc(CN3CCN(C(=O)Oc4ccc([N+](=O)[O-])cc4)CC3)c2)cc1`, the IC50 at Monoglyceride lipase turned out to be 130 nM; in [2] it was 90 nM; in data set [3], 2900 nM; in data set [4], 460 nM. The same compound displayed an inhibition in [1] of 60%.

On to `O=C(Oc1ccc([N+](=O)[O-])cc1)N1CCN(Cc2cc(Br)ccc2O)CC1`, for which the IC50 is 90 nM against Monoglyceride lipase, 720 nM in [2], 3240 nM in data set [3] and 130 nM in data set [4]. The compound further registered an inhibition in data set [1] of 73%.

`O=C(Oc1ccc([N+](=O)[O-])cc1)N1CCN(Cc2cccc(Oc3ccccn3)c2)CC1`: the IC50 against Monoglyceride lipase was found to be 50 nM; in data set [2], 40 nM; in data set [3], 1270 nM; in data set [4], 60 nM. This compound gave an inhibition in data set [1] of 73%.

For `O=C(Oc1ccc([N+](=O)[O-])cc1)N1CCN(Cc2ccc(-c3ccccc3OC(F)(F)F)o2)CC1`, the IC50 came out at 70 nM on Monoglyceride lipase, 5 nM in data set [2], 570 nM in data set [3] and 180 nM in data set [4]. Moreover, the inhibition in data set [1] amounted to 81%.

Regarding `O=C(Oc1ccc([N+](=O)[O-])cc1)N1CCC(=C(c2ccccc2)c2ccccc2)CC1`, the IC50 against Monoglyceride lipase was found to be 1390 nM; in [2], 3500 nM; in [4], 1300 nM. For the same compound, the Ratio IC50 in the data set listed under Mus musculus [10] worked out at 3.

For `COc1ccc(C(O)(c2ccc(OC)cc2)C2CCN(C(=O)Oc3ccc([N+](=O)[O-])cc3)CC2)cc1`, the IC50 is 40 nM against Monoglyceride lipase, 2660 nM in data set [2] and 2110 nM in [4]. In addition, the Ratio IC50 in the data set filed under Mus musculus [10] is 68.

With `O=C(Oc1ccc([N+](=O)[O-])cc1)N1CCC(C(O)(c2ccc3ccccc3c2)c2ccc3ccccc3c2)CC1`, the concentration for half-maximal inhibition (IC50) was determined as 810 nM against Monoglyceride lipase, 4690 nM in data set [2] and 3430 nM in data set [4]. Besides, the Ratio IC50 in the data set filed under Mus musculus [10] was 6.

One may read the IC50 as the midpoint of a concentration-inhibition curve. Lower therefore signals higher potency. The inhibition is the change of the read-out against control, counted positive when it falls.

Source of the values: ChEMBL document CHEMBL1156908, “Characterization of tunable piperidine and piperazine carbamates as inhibitors of endocannabinoid hydrolases” (J Med Chem, 2010).
